According to ChEMBL document CHEMBL3588770, “Novel spirohydantoin derivative as a potent multireceptor-active antipsychotic and antidepressant agent” (Bioorg Med Chem, 2015):

What follows are molecules tested against T1, 5-hydroxytryptamine receptor 1A (Rattus norvegicus, UniProt P19327) (assay: Displacement of [3H]-8-OH-DPAT from 5-HT1A receptor in rat hippocampal membrane by liquid scintillation analysis).
T1 sequence (P19327 whole entry): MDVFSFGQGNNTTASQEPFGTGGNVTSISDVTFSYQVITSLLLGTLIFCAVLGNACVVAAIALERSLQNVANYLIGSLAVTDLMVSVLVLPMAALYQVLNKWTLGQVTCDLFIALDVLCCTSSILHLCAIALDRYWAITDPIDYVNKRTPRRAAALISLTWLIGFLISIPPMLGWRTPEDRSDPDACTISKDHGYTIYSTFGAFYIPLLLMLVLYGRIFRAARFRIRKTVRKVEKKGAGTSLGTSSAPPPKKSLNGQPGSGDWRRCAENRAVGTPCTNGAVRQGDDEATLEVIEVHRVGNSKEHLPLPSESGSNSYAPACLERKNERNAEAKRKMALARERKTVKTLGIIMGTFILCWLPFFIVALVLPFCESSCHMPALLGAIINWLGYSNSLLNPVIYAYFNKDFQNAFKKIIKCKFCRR
Assay type: cell membranes, Hippocampus
How it was run: (§1)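 Native rat membranes were used: hippocampus with [3H]-8-OH-DPAT (170 Ci/mmol) and 5-HT for non-specific binding; cortex with [3H]-ketanserin (88.0 Ci/mmol) and methysergide; hypothalamus with [3H]-5-CT (34.5 Ci/mmol) and 5-HT. Compounds were tested in triplicate at 7–8 concentrations (10⁻¹¹–10⁻⁴ M). Read-out was liquid scintillation counting. Ki came from nonlinear regression with Cheng-Prusoff, as the mean of at least two experiments.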

Row | SMILES | Ki [nM]
1 | O=C1NC2(CCc3ccccc32)C(=O)N1CCCCN1CCN(c2cccc(Cl)c2)CC1 (stereo unspecified) | 12
2 | COc1ccccc1N1CCN(CCCCN2C(=O)NC3(CCc4ccccc43)C2=O)CC1 (stereo unspecified) | 2.6
3 | COc1ccccc1N1CCN(CCCCN2C(=O)NC3(CCCc4ccccc43)C2=O)CC1 (stereo unspecified) | 2.2
4 | O=C1NC2(CCCc3ccccc32)C(=O)N1CCCCN1CCN(c2cccc(Cl)c2)CC1 (stereo unspecified) | 15

What follows are molecules tested against 5-hydroxytryptamine receptor 2A (Rattus norvegicus, UniProt P14842) (assay: Displacement of [3H]ketanserin from 5-HT2A receptor in rat cortical membrane by liquid scintillation analysis).
Assay type: cell membranes
How it was run: as §1

Sequence of 5-hydroxytryptamine receptor 2A (P14842 whole entry): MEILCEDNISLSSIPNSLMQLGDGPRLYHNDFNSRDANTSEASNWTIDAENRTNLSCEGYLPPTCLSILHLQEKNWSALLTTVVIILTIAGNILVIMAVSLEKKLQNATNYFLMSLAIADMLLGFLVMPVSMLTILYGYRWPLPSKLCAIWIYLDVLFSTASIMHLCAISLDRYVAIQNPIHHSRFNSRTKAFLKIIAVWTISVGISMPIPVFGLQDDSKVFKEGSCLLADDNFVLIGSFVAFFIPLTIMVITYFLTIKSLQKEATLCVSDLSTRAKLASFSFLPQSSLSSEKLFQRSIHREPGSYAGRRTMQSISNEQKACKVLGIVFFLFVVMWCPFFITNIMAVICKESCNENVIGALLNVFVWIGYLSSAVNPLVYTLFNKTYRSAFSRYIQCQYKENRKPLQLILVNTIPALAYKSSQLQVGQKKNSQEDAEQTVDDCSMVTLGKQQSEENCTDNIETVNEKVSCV

Row | SMILES | Ki [nM]
5 | O=C1NC2(CCc3ccccc32)C(=O)N1CCCCN1CCN(c2cccc(Cl)c2)CC1 (stereo unspecified) | 21
6 | COc1ccccc1N1CCN(CCCCN2C(=O)NC3(CCc4ccccc43)C2=O)CC1 (stereo unspecified) | 98
7 | COc1ccccc1N1CCN(CCCCN2C(=O)NC3(CCCc4ccccc43)C2=O)CC1 (stereo unspecified) | 59
8 | O=C1NC2(CCCc3ccccc32)C(=O)N1CCCCN1CCN(c2cccc(Cl)c2)CC1 (stereo unspecified) | 27

The molecules below were run against 5-hydroxytryptamine receptor 7 (Rattus norvegicus, UniProt P32305) (assay: Displacement of [3H]-5-CT from 5-HT7 receptor in rat hypothalamic membrane by liquid scintillation analysis).
Assay type: cell membranes
How it was run: as §1

Sequence of 5-hydroxytryptamine receptor 7 (P32305 whole entry): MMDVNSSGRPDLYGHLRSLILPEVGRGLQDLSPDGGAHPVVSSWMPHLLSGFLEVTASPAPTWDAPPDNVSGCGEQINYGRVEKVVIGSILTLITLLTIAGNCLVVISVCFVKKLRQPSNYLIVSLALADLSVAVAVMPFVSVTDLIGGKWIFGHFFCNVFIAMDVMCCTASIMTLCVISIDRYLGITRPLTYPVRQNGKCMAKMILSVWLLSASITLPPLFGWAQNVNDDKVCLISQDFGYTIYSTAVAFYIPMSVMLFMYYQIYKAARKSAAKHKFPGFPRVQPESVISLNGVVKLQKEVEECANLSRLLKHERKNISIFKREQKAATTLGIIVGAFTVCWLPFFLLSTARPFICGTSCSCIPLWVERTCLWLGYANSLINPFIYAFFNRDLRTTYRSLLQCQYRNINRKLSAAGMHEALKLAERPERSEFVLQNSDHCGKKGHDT

Row | SMILES | Ki [nM]
9 | O=C1NC2(CCc3ccccc32)C(=O)N1CCCCN1CCN(c2cccc(Cl)c2)CC1 (stereo unspecified) | 27
10 | COc1ccccc1N1CCN(CCCCN2C(=O)NC3(CCc4ccccc43)C2=O)CC1 (stereo unspecified) | 71
11 | COc1ccccc1N1CCN(CCCCN2C(=O)NC3(CCCc4ccccc43)C2=O)CC1 (stereo unspecified) | 47
12 | O=C1NC2(CCCc3ccccc32)C(=O)N1CCCCN1CCN(c2cccc(Cl)c2)CC1 (stereo unspecified) | 37

Each molecule was assayed against D(1A) dopamine receptor (Homo sapiens) (UniProt P21728) (assay: Displacement of [3H]SCH23390 from human D1 receptor expressed in CHO cells at 1 uM by scintillation counting analysis).
Assay type: cell-based
How it was run: (§2)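 Extended binding screen run by a contract lab. Receptors were cloned human: 5-HT1A, 5-HT2A, 5-HT2C and H1 in HEK-293 cells; D1, α1, α2C and M3 in CHO cells; 5-HT6/7 and D2/3/4 in CHO cells. Radioligand displacement was done at a single 1.0E-06 concentration in duplicate. Results are mean % inhibition of control specific binding.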

Sequence of D(1A) dopamine receptor (Homo sapiens) (P21728 whole entry): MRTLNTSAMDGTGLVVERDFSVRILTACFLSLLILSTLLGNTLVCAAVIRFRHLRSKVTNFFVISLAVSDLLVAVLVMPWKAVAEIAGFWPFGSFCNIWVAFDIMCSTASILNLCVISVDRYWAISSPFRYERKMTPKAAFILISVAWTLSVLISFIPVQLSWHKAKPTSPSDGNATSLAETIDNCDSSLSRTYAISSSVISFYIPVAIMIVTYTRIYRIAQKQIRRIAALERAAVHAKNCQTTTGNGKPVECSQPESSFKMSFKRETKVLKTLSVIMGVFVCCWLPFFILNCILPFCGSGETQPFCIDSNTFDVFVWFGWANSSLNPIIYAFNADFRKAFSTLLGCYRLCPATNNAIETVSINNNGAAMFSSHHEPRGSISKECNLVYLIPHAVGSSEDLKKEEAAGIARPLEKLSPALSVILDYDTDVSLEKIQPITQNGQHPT

Row | SMILES | inhibition [%]
13 | O=C1NC2(CCc3ccccc32)C(=O)N1CCCCN1CCN(c2cccc(Cl)c2)CC1 (stereo unspecified) | 91
14 | COc1ccccc1N1CCN(CCCCN2C(=O)NC3(CCc4ccccc43)C2=O)CC1 (stereo unspecified) | 68
15 | COc1ccccc1N1CCN(CCCCN2C(=O)NC3(CCCc4ccccc43)C2=O)CC1 (stereo unspecified) | 87
16 | O=C1NC2(CCCc3ccccc32)C(=O)N1CCCCN1CCN(c2cccc(Cl)c2)CC1 (stereo unspecified) | 95

These molecules were tested against D(2) dopamine receptor (Homo sapiens) (UniProt P14416) (assay: Displacement of [3H]methylspiperione from human D2 receptor expressed in CHO cells at 1 uM by scintillation counting analysis).
Assay type: cell-based
How it was run: as §2

Sequence of D(2) dopamine receptor (Homo sapiens) (P14416 whole entry): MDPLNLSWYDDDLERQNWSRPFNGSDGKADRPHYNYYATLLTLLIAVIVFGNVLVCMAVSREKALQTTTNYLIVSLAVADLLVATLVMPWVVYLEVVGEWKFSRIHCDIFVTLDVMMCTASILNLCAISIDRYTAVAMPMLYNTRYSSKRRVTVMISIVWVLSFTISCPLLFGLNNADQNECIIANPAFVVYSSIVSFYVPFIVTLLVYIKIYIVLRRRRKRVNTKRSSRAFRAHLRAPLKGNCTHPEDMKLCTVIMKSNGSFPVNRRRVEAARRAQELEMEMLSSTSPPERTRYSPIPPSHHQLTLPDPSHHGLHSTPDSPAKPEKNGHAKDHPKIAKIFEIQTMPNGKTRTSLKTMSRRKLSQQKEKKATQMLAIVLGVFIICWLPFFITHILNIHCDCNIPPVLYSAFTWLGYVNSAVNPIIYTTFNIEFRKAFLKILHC

Row | SMILES | inhibition [%]
17 | O=C1NC2(CCc3ccccc32)C(=O)N1CCCCN1CCN(c2cccc(Cl)c2)CC1 (stereo unspecified) | 75
18 | COc1ccccc1N1CCN(CCCCN2C(=O)NC3(CCc4ccccc43)C2=O)CC1 (stereo unspecified) | 96
19 | COc1ccccc1N1CCN(CCCCN2C(=O)NC3(CCCc4ccccc43)C2=O)CC1 (stereo unspecified) | 97
20 | O=C1NC2(CCCc3ccccc32)C(=O)N1CCCCN1CCN(c2cccc(Cl)c2)CC1 (stereo unspecified) | 77

Each molecule was assayed against D(3) dopamine receptor (Homo sapiens) (UniProt P35462) (assay: Displacement of [3H]methylspiperione from human D3 receptor expressed in CHO cells at 1 uM by scintillation counting analysis).
Assay type: cell-based
How it was run: as §2

Sequence of D(3) dopamine receptor (Homo sapiens) (P35462 whole entry): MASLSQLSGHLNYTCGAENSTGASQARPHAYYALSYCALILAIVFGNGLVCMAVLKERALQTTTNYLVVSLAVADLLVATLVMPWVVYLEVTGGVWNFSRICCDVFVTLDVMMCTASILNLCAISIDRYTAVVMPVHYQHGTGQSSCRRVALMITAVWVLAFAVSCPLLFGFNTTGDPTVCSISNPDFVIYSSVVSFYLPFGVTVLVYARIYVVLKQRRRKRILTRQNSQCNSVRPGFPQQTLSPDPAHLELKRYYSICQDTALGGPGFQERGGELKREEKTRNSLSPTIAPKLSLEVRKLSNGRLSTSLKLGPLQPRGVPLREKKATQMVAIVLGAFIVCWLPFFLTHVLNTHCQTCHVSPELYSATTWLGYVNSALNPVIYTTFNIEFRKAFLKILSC

Row | SMILES | inhibition [%]
21 | O=C1NC2(CCc3ccccc32)C(=O)N1CCCCN1CCN(c2cccc(Cl)c2)CC1 (stereo unspecified) | 97
22 | COc1ccccc1N1CCN(CCCCN2C(=O)NC3(CCc4ccccc43)C2=O)CC1 (stereo unspecified) | 96
23 | COc1ccccc1N1CCN(CCCCN2C(=O)NC3(CCCc4ccccc43)C2=O)CC1 (stereo unspecified) | 94
24 | O=C1NC2(CCCc3ccccc32)C(=O)N1CCCCN1CCN(c2cccc(Cl)c2)CC1 (stereo unspecified) | 93

The molecules below were run against T2, D(4) dopamine receptor (Homo sapiens) (UniProt P21917) (assay: Displacement of [3H]methylspiperione from human D4 receptor expressed in CHO cells at 1 uM by scintillation counting analysis).
T2 sequence (whole entry): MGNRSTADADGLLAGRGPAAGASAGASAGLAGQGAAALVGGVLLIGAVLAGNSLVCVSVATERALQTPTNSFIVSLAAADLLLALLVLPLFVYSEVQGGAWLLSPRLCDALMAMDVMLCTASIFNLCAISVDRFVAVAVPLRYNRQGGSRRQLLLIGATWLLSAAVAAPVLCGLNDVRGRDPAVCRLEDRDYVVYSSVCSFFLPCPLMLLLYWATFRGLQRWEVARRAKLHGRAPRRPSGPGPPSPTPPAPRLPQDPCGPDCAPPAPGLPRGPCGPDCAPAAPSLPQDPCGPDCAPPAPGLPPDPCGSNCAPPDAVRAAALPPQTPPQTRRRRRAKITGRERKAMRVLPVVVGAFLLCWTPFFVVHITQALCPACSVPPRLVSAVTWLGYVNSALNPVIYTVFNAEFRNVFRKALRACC
Assay type: cell-based
How it was run: as §2

Row | SMILES | inhibition [%]
25 | O=C1NC2(CCc3ccccc32)C(=O)N1CCCCN1CCN(c2cccc(Cl)c2)CC1 (stereo unspecified) | 90
26 | COc1ccccc1N1CCN(CCCCN2C(=O)NC3(CCc4ccccc43)C2=O)CC1 (stereo unspecified) | 95
27 | COc1ccccc1N1CCN(CCCCN2C(=O)NC3(CCCc4ccccc43)C2=O)CC1 (stereo unspecified) | 98
28 | O=C1NC2(CCCc3ccccc32)C(=O)N1CCCCN1CCN(c2cccc(Cl)c2)CC1 (stereo unspecified) | 93

What follows are molecules tested against 5-hydroxytryptamine receptor 2A (Homo sapiens) (UniProt P28223) (assay: Displacement of [3H]ketanserin from human cloned 5HT2A receptor expressed in HEK293 cells at 1uM by scintillation counting analysis).
Assay type: cell-based
How it was run: as §2

Sequence of 5-hydroxytryptamine receptor 2A (Homo sapiens) (P28223 whole entry): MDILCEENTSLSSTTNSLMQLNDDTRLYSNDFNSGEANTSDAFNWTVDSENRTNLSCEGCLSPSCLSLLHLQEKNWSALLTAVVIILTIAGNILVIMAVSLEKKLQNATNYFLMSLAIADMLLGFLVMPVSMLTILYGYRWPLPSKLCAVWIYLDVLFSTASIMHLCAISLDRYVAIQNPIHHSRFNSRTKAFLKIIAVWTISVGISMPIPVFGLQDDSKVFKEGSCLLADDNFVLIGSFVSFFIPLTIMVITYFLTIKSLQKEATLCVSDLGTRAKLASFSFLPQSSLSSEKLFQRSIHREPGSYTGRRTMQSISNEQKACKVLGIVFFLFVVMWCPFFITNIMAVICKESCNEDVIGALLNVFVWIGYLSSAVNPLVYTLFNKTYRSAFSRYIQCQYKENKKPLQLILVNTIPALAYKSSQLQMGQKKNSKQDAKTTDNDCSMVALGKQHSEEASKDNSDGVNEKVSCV

Row | SMILES | inhibition [%]
29 | O=C1NC2(CCc3ccccc32)C(=O)N1CCCCN1CCN(c2cccc(Cl)c2)CC1 (stereo unspecified) | 98
30 | COc1ccccc1N1CCN(CCCCN2C(=O)NC3(CCc4ccccc43)C2=O)CC1 (stereo unspecified) | 100
31 | COc1ccccc1N1CCN(CCCCN2C(=O)NC3(CCCc4ccccc43)C2=O)CC1 (stereo unspecified) | 69
32 | O=C1NC2(CCCc3ccccc32)C(=O)N1CCCCN1CCN(c2cccc(Cl)c2)CC1 (stereo unspecified) | 95

Each molecule was assayed against T3, 5-hydroxytryptamine receptor 2C (Homo sapiens) (UniProt P28335) (assay: Displacement of [3H]-mesulergine from human cloned 5HT2C receptor expressed in HEK293 cells at 1 uM by scintillation counting analysis).
T3 sequence (whole entry): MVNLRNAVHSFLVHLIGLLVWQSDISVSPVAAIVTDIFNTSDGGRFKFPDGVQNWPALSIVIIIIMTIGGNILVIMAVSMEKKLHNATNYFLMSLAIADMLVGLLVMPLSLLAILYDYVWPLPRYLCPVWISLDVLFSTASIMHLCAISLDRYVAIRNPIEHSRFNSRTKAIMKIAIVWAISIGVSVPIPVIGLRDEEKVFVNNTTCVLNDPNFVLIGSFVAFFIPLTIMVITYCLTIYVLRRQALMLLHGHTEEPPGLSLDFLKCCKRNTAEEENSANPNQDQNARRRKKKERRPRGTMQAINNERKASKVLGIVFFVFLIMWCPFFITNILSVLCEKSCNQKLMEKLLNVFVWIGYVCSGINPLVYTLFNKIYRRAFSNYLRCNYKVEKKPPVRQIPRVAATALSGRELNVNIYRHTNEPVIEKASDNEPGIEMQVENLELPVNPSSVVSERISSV
Assay type: cell-based
How it was run: as §2

Row | SMILES | inhibition [%]
33 | O=C1NC2(CCc3ccccc32)C(=O)N1CCCCN1CCN(c2cccc(Cl)c2)CC1 (stereo unspecified) | 61
34 | COc1ccccc1N1CCN(CCCCN2C(=O)NC3(CCc4ccccc43)C2=O)CC1 (stereo unspecified) | 21
35 | COc1ccccc1N1CCN(CCCCN2C(=O)NC3(CCCc4ccccc43)C2=O)CC1 (stereo unspecified) | 24
36 | O=C1NC2(CCCc3ccccc32)C(=O)N1CCCCN1CCN(c2cccc(Cl)c2)CC1 (stereo unspecified) | 61

What follows are molecules tested against 5-hydroxytryptamine receptor 6 (Homo sapiens) (UniProt P50406) (assay: Displacement of [3H]LSD from human 5HT6 receptor expressed in CHO cells at 1 uM by scintillation counting analysis).
Assay type: cell-based
How it was run: as §2

Sequence of 5-hydroxytryptamine receptor 6 (Homo sapiens) (P50406 whole entry): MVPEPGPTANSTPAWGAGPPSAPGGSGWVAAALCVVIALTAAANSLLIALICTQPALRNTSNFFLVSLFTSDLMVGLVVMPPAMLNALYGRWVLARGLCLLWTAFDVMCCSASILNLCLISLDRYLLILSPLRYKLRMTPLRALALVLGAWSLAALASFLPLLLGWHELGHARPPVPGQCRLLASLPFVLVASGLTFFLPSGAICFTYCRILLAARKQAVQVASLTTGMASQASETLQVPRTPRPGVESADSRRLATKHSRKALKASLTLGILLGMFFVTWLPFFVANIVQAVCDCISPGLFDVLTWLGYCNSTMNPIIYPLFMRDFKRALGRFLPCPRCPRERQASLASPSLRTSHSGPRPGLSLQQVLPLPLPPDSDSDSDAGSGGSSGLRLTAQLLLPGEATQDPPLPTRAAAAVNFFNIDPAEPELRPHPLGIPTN

Row | SMILES | inhibition [%]
37 | O=C1NC2(CCc3ccccc32)C(=O)N1CCCCN1CCN(c2cccc(Cl)c2)CC1 (stereo unspecified) | 23
38 | COc1ccccc1N1CCN(CCCCN2C(=O)NC3(CCc4ccccc43)C2=O)CC1 (stereo unspecified) | 3
39 | COc1ccccc1N1CCN(CCCCN2C(=O)NC3(CCCc4ccccc43)C2=O)CC1 (stereo unspecified) | 29
40 | O=C1NC2(CCCc3ccccc32)C(=O)N1CCCCN1CCN(c2cccc(Cl)c2)CC1 (stereo unspecified) | 37

Each molecule was assayed against 5-hydroxytryptamine receptor 7 (Homo sapiens) (UniProt P34969) (assay: Displacement of [3H]LSD from human 5HT7 receptor expressed in CHO cells at 1 uM by scintillation counting analysis).
Assay type: cell-based
How it was run: as §2

Sequence of 5-hydroxytryptamine receptor 7 (Homo sapiens) (P34969 whole entry): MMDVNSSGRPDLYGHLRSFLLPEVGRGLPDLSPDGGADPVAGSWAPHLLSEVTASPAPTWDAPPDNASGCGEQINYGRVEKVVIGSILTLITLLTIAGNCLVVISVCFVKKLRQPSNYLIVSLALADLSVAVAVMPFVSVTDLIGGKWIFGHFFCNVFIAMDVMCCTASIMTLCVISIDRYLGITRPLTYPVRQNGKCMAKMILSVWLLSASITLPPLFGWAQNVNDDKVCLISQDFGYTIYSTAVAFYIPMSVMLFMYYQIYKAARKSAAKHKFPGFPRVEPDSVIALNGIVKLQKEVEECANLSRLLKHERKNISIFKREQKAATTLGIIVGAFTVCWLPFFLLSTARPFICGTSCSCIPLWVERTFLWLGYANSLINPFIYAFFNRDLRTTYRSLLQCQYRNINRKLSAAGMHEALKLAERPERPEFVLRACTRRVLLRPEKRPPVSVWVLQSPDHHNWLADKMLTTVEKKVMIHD

Row | SMILES | inhibition [%]
41 | O=C1NC2(CCc3ccccc32)C(=O)N1CCCCN1CCN(c2cccc(Cl)c2)CC1 (stereo unspecified) | 99
42 | COc1ccccc1N1CCN(CCCCN2C(=O)NC3(CCc4ccccc43)C2=O)CC1 (stereo unspecified) | 98
43 | COc1ccccc1N1CCN(CCCCN2C(=O)NC3(CCCc4ccccc43)C2=O)CC1 (stereo unspecified) | 99
44 | O=C1NC2(CCCc3ccccc32)C(=O)N1CCCCN1CCN(c2cccc(Cl)c2)CC1 (stereo unspecified) | 100

The molecules below were run against Adrenergic receptor alpha-1 (Homo sapiens) (UniProt P35348+P25100+P35368) (assay: Displacement of [3H]prazosin from human alpha1-adrenergic receptor expressed in CHO cells at 1 uM by scintillation counting analysis).
Assay type: cell-based
How it was run: as §2

Row | SMILES | inhibition [%]
45 | O=C1NC2(CCc3ccccc32)C(=O)N1CCCCN1CCN(c2cccc(Cl)c2)CC1 (stereo unspecified) | 96
46 | COc1ccccc1N1CCN(CCCCN2C(=O)NC3(CCc4ccccc43)C2=O)CC1 (stereo unspecified) | 98
47 | COc1ccccc1N1CCN(CCCCN2C(=O)NC3(CCCc4ccccc43)C2=O)CC1 (stereo unspecified) | 99
48 | O=C1NC2(CCCc3ccccc32)C(=O)N1CCCCN1CCN(c2cccc(Cl)c2)CC1 (stereo unspecified) | 94

What follows are molecules tested against Muscarinic acetylcholine receptor M3 (Homo sapiens) (UniProt P20309) (assay: Displacement of [3H]-4-DAMP from human muscarinic M3 receptor expressed in CHO cells at 1 uM by scintillation counting analysis).
Assay type: cell-based
How it was run: as §2

Sequence of Muscarinic acetylcholine receptor M3 (Homo sapiens) (P20309 whole entry, looked up): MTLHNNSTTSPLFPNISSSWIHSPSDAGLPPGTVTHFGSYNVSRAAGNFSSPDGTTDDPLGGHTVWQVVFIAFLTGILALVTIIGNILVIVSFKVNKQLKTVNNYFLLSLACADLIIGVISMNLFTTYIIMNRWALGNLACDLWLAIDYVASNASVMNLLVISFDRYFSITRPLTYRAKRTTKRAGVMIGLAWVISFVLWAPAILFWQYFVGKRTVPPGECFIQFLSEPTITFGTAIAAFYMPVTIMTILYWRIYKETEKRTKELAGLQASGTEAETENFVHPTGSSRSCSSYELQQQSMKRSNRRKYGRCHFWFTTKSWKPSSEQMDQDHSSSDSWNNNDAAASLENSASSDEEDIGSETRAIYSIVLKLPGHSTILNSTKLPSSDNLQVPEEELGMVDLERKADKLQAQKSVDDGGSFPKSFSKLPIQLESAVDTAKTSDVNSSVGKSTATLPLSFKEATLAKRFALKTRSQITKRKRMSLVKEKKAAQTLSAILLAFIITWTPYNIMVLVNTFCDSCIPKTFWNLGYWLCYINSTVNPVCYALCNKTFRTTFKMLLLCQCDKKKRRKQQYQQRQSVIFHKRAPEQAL

Row | SMILES | inhibition [%]
49 | O=C1NC2(CCc3ccccc32)C(=O)N1CCCCN1CCN(c2cccc(Cl)c2)CC1 (stereo unspecified) | 5
50 | COc1ccccc1N1CCN(CCCCN2C(=O)NC3(CCc4ccccc43)C2=O)CC1 (stereo unspecified) | 5
51 | COc1ccccc1N1CCN(CCCCN2C(=O)NC3(CCCc4ccccc43)C2=O)CC1 (stereo unspecified) | -6
52 | O=C1NC2(CCCc3ccccc32)C(=O)N1CCCCN1CCN(c2cccc(Cl)c2)CC1 (stereo unspecified) | 3

The molecules below were run against Histamine H1 receptor (Homo sapiens) (UniProt P35367) (assay: Displacement of [3H]-pyrilamine from human cloned H1 receptor expressed in HEK293 cells at 1 uM by scintillation counting analysis).
Assay type: cell-based
How it was run: as §2

Sequence of Histamine H1 receptor (Homo sapiens) (P35367 whole entry): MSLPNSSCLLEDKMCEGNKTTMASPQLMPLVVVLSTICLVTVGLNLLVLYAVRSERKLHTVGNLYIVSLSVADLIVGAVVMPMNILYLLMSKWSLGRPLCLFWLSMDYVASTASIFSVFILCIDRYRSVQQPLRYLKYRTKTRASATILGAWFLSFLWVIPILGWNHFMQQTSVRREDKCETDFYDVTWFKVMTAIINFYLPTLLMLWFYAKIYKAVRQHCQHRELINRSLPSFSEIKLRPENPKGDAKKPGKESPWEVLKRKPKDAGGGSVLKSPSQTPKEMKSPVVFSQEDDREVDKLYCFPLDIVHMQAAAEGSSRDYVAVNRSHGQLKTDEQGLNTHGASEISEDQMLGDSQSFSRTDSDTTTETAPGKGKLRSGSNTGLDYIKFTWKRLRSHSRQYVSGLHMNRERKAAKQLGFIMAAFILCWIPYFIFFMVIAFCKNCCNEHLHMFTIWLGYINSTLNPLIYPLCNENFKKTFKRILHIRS

Row | SMILES | inhibition [%]
53 | O=C1NC2(CCc3ccccc32)C(=O)N1CCCCN1CCN(c2cccc(Cl)c2)CC1 (stereo unspecified) | 101
54 | COc1ccccc1N1CCN(CCCCN2C(=O)NC3(CCc4ccccc43)C2=O)CC1 (stereo unspecified) | 94
55 | COc1ccccc1N1CCN(CCCCN2C(=O)NC3(CCCc4ccccc43)C2=O)CC1 (stereo unspecified) | 99
56 | O=C1NC2(CCCc3ccccc32)C(=O)N1CCCCN1CCN(c2cccc(Cl)c2)CC1 (stereo unspecified) | 102
